In ChEMBL document CHEMBL2407049, “Cyclopeptide alkaloids: stereochemistry and synthesis of the precursors of discarines C and D and myrianthine A” (2013):

Key:
Cryptococcus neoformans = experiment: Antifungal activity against Cryptococcus neoformans ATCC 28952 assessed as concentration required to inhibit fungal growth after 24 hrs by TLC assay; type: functional
Summary of the method: (§1)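 Direct TLC bioautography: compound amounts from 50 to 1.56 μg applied to precoated TLC plates, overlaid with Mueller Hinton or Sabouraud agar inoculated with microorganism suspension (10⁵ cfu mL⁻¹). Plates incubated 24 h at 37 °C, then stained with aqueous 2,3,5-triphenyltetrazolium chloride (1 mg mL⁻¹). The lowest amount giving an inhibition zone was recorded; <50 μg counted active. Triplicate.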

Candida albicans = experiment: Antifungal activity against Candida albicans ATCC 10231 assessed as concentration required to inhibit fungal growth after 24 hrs by TLC assay; type: functional; summary of the method: as §1
[1] = test system: Staphylococcus epidermidis; experiment: Antibacterial activity against Staphylococcus epidermidis ATCC 12228 assessed as concentration required to inhibit bacterial growth after 24 hrs by TLC assay; type: functional; summary of the method: as §1
Escherichia coli = experiment: Antibacterial activity against Escherichia coli ATCC 11103 assessed as concentration required to inhibit bacterial growth after 24 hrs by TLC assay; type: functional; summary of the method: as §1
Klebsiella pneumoniae = experiment: Antibacterial activity against Klebsiella pneumoniae ATCC 10031 assessed as concentration required to inhibit bacterial growth after 24 hrs by TLC assay; type: functional; summary of the method: as §1
[2] = Antibacterial activity against Salmonella Setubal ATCC 19196 assessed as concentration required to inhibit bacterial growth after 24 hrs by TLC assay; type: functional, Salmonella enterica subsp. enterica serovar Setubal; summary of the method: as §1
Kocuria rhizophila = experiment: Antibacterial activity against Micrococcus luteus ATCC 9341 assessed as concentration required to inhibit bacterial growth after 24 hrs by TLC assay; type: functional; summary of the method: as §1
Candida dubliniensis = experiment: Antifungal activity against Candida dubliniensis SM 26 clinical isolate assessed as concentration required to inhibit fungal growth after 24 hrs by TLC assay; type: functional; summary of the method: as §1
Saccharomyces cerevisiae = experiment: Antifungal activity against Saccharomyces cerevisiae ATCC 2601 assessed as concentration required to inhibit fungal growth after 24 hrs by TLC assay; type: functional; summary of the method: as §1
Staphylococcus aureus = experiment: Antibacterial activity against Staphylococcus aureus ATCC 6538p assessed as concentration required to inhibit bacterial growth after 24 hrs by TLC assay; type: functional; summary of the method: as §1
Candida tropicalis = experiment: Antifungal activity against Candida tropicalis ATCC 750 assessed as concentration required to inhibit fungal growth after 24 hrs by TLC assay; type: functional; summary of the method: as §1

SMILES | Activity (Cryptococcus neoformans) [µg] | Activity (Candida albicans) [µg] | Activity [1] [µg] | Activity (Escherichia coli) [µg] | Activity (Klebsiella pneumoniae) [µg] | Activity [2] [µg] | Activity (Kocuria rhizophila) [µg] | Activity (Candida dubliniensis) [µg] | Activity (Saccharomyces cerevisiae) [µg] | Activity (Staphylococcus aureus) [µg] | Activity (Candida tropicalis) [µg]
CC(C)C[C@@H](C(=O)N[C@@H]1C(=O)N[C@@H](Cc2ccccc2)C(=O)N/C=C\c2ccc(cc2)O[C@H]1c1ccccc1)N(C)C | >50 | >50 | >50 | >50 | >50 | >50 | >50 | >50 | >50 | >50 | >50
COC(=O)[C@H](CC(C)C)NC(=O)[C@H](NC(=O)[C@@H](N)CC(C)C)[C@@H](O)c1ccccc1 | <50 | <50 | <50 | <50 | <50 | <50 | <50 | <50 | <50 | <50 | <50
COC(=O)[C@H](Cc1ccccc1)NC(=O)[C@@H](NC(=O)[C@@H](N)CC(C)C)[C@H](O)c1ccccc1 | <50 | <50 | >50 | 1.5 | <50 | <50 | <50 | <50 | <50 | <50 | <50
CC[C@H](C)[C@H](NC(=O)[C@H](NC(=O)[C@@H](N)CC(C)C)[C@@H](O)c1ccccc1)C(=O)OC | <50 | <50 | <50 | <50 | <50 | <50 | <50 | <50 | <50 | <50 | <50
COC(=O)[C@H](Cc1ccccc1)NC(=O)[C@H](NC(=O)[C@H](CC(C)C)N(C)C)[C@@H](O)c1ccccc1 | <50 | <50 | <50 | <50 | <50 | <50 | <50 | <50 | <50 | <50 | <50
COC(=O)[C@H](Cc1ccccc1)NC(=O)[C@H]([C@H](O)c1ccccc1)N1CN(C)[C@@H](CC(C)C)C1=O | <50 | <50 | 50 | >50 | 50 | 25 | <50 | <50 | <50 | <50 | <50
CC[C@H](C)[C@@H]1NC(=O)[C@@H](NC(=O)[C@H](CC(C)C)N(C)C)[C@H](c2ccccc2)Oc2ccc(cc2)/C=C\NC1=O (mixture of isomers) | >50 | >50 | >50 | >50 | >50 | >50 | >50 | >50 | >50 | >50 | >50
CC(C)C[C@@H]1NC(=O)[C@@H](NC(=O)[C@H](CC(C)C)N(C)C)[C@H](c2ccccc2)Oc2ccc(cc2)/C=C\NC1=O (mixture of isomers) | >50 | >50 | >50 | >50 | >50 | >50 | >50 | >50 | >50 | >50 | >50
CC[C@H](C)[C@H](NC(=O)[C@@H]([C@H](Oc1ccc(C=O)cc1)c1ccccc1)N1CN(C)[C@@H](CC(C)C)C1=O)C(=O)OC (mixture of isomers) | <50 | <50 | <50 | <50 | <50 | <50 | <50 | <50 | <50 | <50 | <50
CC[C@H](C)[C@H](NC(=O)[C@H]([C@@H](Oc1ccc(C=O)cc1)c1ccccc1)N1CN(C)[C@@H](CC(C)C)C1=O)C(=O)OC (mixture of isomers) | <50 | <50 | <50 | <50 | <50 | <50 | <50 | <50 | <50 | <50 | <50
COC(=O)[C@H](Cc1ccccc1)NC(=O)[C@@H]([C@H](Oc1ccc(C=O)cc1)c1ccccc1)N1CN(C)[C@@H](CC(C)C)C1=O (mixture of isomers) | <50 | <50 | <50 | <50 | <50 | <50 | <50 | <50 | <50 | <50 | <50
COC(=O)[C@H](Cc1ccccc1)NC(=O)[C@@H]([C@@H](O)c1ccccc1)N1CN(C)[C@@H](CC(C)C)C1=O (mixture of isomers) | <50 | <50 | 6.2 | 3.1 | 6.2 | 12.5 | <50 | <50 | <50 | <50 | <50
CC[C@H](C)[C@H](NC(=O)[C@@H]([C@@H](O)c1ccccc1)N1CN(C)[C@@H](CC(C)C)C1=O)C(=O)OC (mixture of isomers) | <50 | <50 | <50 | <50 | <50 | <50 | <50 | <50 | <50 | <50 | <50
COC(=O)[C@H](CC(C)C)NC(=O)[C@@H](NC(=O)[C@H](CC(C)C)N(C)C)[C@@H](Oc1ccc(C=O)cc1)c1ccccc1 (mixture of isomers) | <50 | <50 | <50 | <50 | <50 | <50 | <50 | <50 | <50 | <50 | <50
COC(=O)[C@H](CC(C)C)NC(=O)[C@H](NC(=O)[C@H](CC(C)C)N(C)C)[C@H](Oc1ccc(C=O)cc1)c1ccccc1 (mixture of isomers) | <50 | <50 | <50 | <50 | <50 | <50 | <50 | <50 | <50 | <50 | <50
COC(=O)[C@H](CC(C)C)NC(=O)[C@H]([C@@H](Oc1ccc(C=O)cc1)c1ccccc1)N1CN(C)[C@@H](CC(C)C)C1=O (mixture of isomers) | <50 | <50 | <50 | <50 | <50 | <50 | <50 | <50 | <50 | <50 | <50
COC(=O)[C@H](CC(C)C)NC(=O)[C@@H]([C@H](Oc1ccc(C=O)cc1)c1ccccc1)N1CN(C)[C@@H](CC(C)C)C1=O (mixture of isomers) | <50 | <50 | <50 | <50 | <50 | <50 | <50 | <50 | <50 | <50 | <50
COC(=O)[C@H](Cc1ccccc1)NC(=O)[C@H]([C@@H](Oc1ccc(C=O)cc1)c1ccccc1)N1CN(C)[C@@H](CC(C)C)C1=O (mixture of isomers) | <50 | <50 | <50 | <50 | <50 | <50 | <50 | <50 | <50 | <50 | <50
